Results collected from several papers.
Each line is one published result; the experiments were not run side by side.
Target: MAP kinase-activated protein kinase 3 (MAPKAPK3, Homo sapiens, UniProt Q16644)

`COc1cc2ncnc(Nc3ccc(Oc4ccccc4)cc3C)c2cc1OC` gave an inhibition of 0% (enzyme activity; inhibitor; 1 µM).
With `FC(F)c1nc2ccccc2n1-c1nc(N2CCOCC2)nc(N2CCOCC2)n1` the remaining activity was 97% (enzyme activity; inhibitor; 10 µM).
`FC(F)(F)Oc1cccc(-c2cnc3ccc(-c4ccncc4)nn23)c1` has an activity vs control of 107% (enzyme activity; inhibitor; radiometric; 1 µM).
`CCCOc1ccc(OC)c(F)c1C(=O)c1ccc(C(=O)N[C@@H]2CNC[C@H]2NC(=O)c2ccc3[nH]ncc3c2)cc1` has a remaining activity of 68% (enzyme activity; inhibitor; 10 µM).
With `CC(C)(O)[C@H]1CC[C@H](Nc2ccc3ncc(-c4cccc(C(F)(F)F)c4)n3n2)CC1` the remaining activity was 103% (enzyme activity; inhibitor; 1 µM).
With `Cc1ccc(Nc2nccc(N(C)c3ccc4c(C)n(C)nc4c3)n2)cc1S(N)(=O)=O` the inhibition was -3% (enzyme activity; inhibitor; 10 µM).
With `O=C(Nc1cnn(-c2csc(C(=O)NC3COC3)c2)c1)Nc1ccccc1Cl` the remaining activity was 83.5% (enzyme activity; inhibitor; 5 µM).
`CNC(=O)c1cc(Oc2ccc(NC(=O)Nc3ccc(Cl)c(C(F)(F)F)c3)cc2)ccn1` has an inhibition of -5% (enzyme activity; inhibitor; 10 µM).
For `CC(C)(C)c1nc2c(s1)c1nc(N)ncc1c1ccc(NS(=O)(=O)c3c(F)cccc3F)c(F)c12`, the remaining activity was 93% (enzyme activity; inhibitor; radiometric; 1 µM).
For `O=C1Nc2ccc(Cl)cc2C1=Cc1cc(Cl)c(O)c(Cl)c1`, the remaining signal was 88.4% (cell-free assay; 0.5 µM).
`Cn1c(=O)n(-c2ccc(C(C)(C)C#N)cc2)c2c3cc(-c4cnc5ccccc5c4)ccc3ncc21` has a remaining activity of 110% (enzyme activity; inhibitor; 10 µM).
`CC/C(=N\NC(=O)NCc1cccc(O)c1)c1ccc(O)c(C)c1O` has an inhibition of -6% (enzyme activity; inhibitor; 0.1 µM).
The remaining activity of `COc1cc(Nc2cnc(C#N)c(O[C@H](C)CN(C)C)n2)ncc1-c1cnn(C)c1` is reported as 80% (enzyme activity; inhibitor; radiometric; 10 µM).
`N#CCCc1ccc2c(c1)-c1[nH]c3ccc([N+](=O)[O-])cc3c1CC(=O)N2` has a remaining signal of 96.8% (cell-free assay; 0.5 µM).
For `Cc1cc(NC(=O)c2cccc3cc(-c4cccc5[nH]nc(N)c45)ccc23)ccc1F`, the activity vs control was 96% (enzyme activity; inhibitor; 0.1 µM).
The inhibition of `CCOc1cc(-c2nncn2C)ccc1Nc1ncc2cc(C)nc(NCC(C)(C)C)c2n1` is reported as less than 15% (enzyme activity; inhibitor; FRET; 1 µM).
The inhibition of `CCN(CC)CCNC(=O)c1c(C)[nH]c(/C=C2\C(=O)Nc3ccc(F)cc32)c1C` is reported as -10% (enzyme activity; inhibitor; 0.3 µM).
The inhibition of `CCCCNc1ncc2c(-c3ccc(F)cc3)nn(C[C@H]3CC[C@H](N)CC3)c2n1` is reported as 6.1% (target engagement in cells; inhibitor; chemoproteomics; 20 mM).
